According to paper PMC7658073 (Clinical Pharmacokinetics, 2020):
Read-outs that look alike come from different tables or passages of the source.

How the values were obtained:
[1] = Phase I DDI study with ketoconazole; assay type: in vivo, human
Method in brief: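 Randomized, open-label, two-fold crossover in healthy men. Ketoconazole 200 mg BID orally for 3 days, given before and with a single oral 1.25 mg dose of test compound, fed, versus test compound alone.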

OAT3 = target: T1, OAT3 (Homo sapiens, UniProt Q8TCC7); assay: Inhibitory potency towards OAT3; assay type: in vitro ADME
T1 sequence (Q8TCC7 1-542): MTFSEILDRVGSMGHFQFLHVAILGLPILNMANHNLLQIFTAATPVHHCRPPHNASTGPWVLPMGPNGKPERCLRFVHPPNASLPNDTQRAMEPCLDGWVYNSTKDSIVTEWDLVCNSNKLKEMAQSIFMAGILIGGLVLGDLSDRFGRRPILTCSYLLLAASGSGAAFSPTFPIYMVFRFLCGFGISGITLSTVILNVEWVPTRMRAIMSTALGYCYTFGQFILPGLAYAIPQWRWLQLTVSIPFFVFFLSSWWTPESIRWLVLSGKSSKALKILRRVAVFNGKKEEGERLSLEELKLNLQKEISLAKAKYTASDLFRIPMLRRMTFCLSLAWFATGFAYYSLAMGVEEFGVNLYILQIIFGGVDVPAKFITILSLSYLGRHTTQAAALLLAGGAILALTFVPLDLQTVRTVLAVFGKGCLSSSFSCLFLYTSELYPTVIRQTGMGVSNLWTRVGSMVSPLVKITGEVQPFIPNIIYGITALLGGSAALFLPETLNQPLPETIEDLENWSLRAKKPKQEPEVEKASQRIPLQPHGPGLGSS

UGT1A6 = target: T2, UGT1A6 (Homo sapiens, UniProt P19224); assay: Inhibitory potency towards UGT isoforms: UGT1A6; assay type: in vitro ADME
T2 sequence (P19224 27-532): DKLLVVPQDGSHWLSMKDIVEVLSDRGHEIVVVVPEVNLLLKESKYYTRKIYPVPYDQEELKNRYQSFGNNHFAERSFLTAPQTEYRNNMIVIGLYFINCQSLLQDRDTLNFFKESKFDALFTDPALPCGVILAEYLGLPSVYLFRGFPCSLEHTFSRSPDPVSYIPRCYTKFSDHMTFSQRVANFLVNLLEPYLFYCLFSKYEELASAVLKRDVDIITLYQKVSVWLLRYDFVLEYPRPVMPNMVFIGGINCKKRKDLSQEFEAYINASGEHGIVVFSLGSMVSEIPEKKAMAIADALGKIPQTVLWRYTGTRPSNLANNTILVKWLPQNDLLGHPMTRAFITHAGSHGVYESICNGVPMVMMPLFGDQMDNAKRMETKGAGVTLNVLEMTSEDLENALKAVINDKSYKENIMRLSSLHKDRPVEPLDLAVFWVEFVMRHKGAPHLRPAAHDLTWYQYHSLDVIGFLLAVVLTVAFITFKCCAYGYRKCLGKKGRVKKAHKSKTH

[2] = multiple oral doses vericiguat 2.5 mg 2 h prior to sacubitril/valsartan; cited from earlier work
[3] = cited from earlier work
[4] = with ketoconazole 200 mg BID vs vericiguat 1.25 mg SD alone, fed

Increase in vericiguat exposure (AUC) ([1]; co-administration with ketoconazole 200 mg twice daily): 13% | AUC of vericiguat, point estimate of treatment ratio [1, 4]: 1.126 | Cmax of vericiguat, point estimate of treatment ratio [1, 4]: 1.109 | IC50 (OAT3): > 5 µM | IC50 (UGT1A6): > 50 µM
SMILES: COC(=O)Nc1c(N)nc(-c2nn(Cc3ccccc3F)c3ncc(F)cc23)nc1N [Vericiguat]
Effect on seated blood pressure [2]: no additional effect | Clearance ([3]; healthy volunteers): 1.6 L/h | Clearance ([3]; patients with HFrEF): 1.3 L/h | Variability in steady-state AUC ([3]; population PK model, patients with HFrEF): about 30%
